Experimental data of several laboratories.
Lines come from different studies, so protocols differ.
Organism: Escherichia coli
Read-out: microbial growth

Compound | test | test system | conditions | MIC
Cn1cc(NC(=O)C(CC(N)=O)NC(=O)c2ccc(NC(=O)c3ccc(C#N)cc3)cc2)cc1-c1nc2ccc(C(=O)Nc3ccc(C(=O)O)cc3)c(O)c2[nH]1 (stereo not drawn) | – | DSM1116 | – | > 64 µg/mL
CCCCCCC/C=C/C(=O)N1C(=O)/C(=C(\O)C2CCNCC2)C(=O)C1CC(C)C (stereo not drawn) | – | K12, K12 | – | 25 µg/mL
O=C(Nc1ncc([N+](=O)[O-])s1)c1cccc(C(F)(F)F)c1 | – | – | – | < 50 µM
N=C(N)c1ccc(OCc2cc(COc3ccc(C(=N)N)cc3)cc(-c3ccccc3)c2)cc1 | – | BW25113 | – | ≥ 100 µg/mL
CCCC(=O)Oc1c(C)c(O)c(C(=O)/C=C/c2ccccc2)c(OC)c1C | broth dilution | ATCC25922 | – | 5000 µg/mL
Cc1ccc(C)n1-c1ccc(-c2nnco2)cc1 | broth dilution | ATCC10536 | 18 h | 4 µg/mL
CC(C)Oc1c(NC(=O)c2ccc(NC(=O)[C@H](CC(N)=O)NC(=O)c3ccc(NC(=O)CCc4ccc(C#N)cc4)cc3)cc2)ccc(C(=O)Nc2ccc(C(=O)O)cc2)c1O | – | DSM1116 | – | 0.125 µg/mL
COc1cccc(NCc2ccc(Oc3ccccn3)cc2)c1 | – | – | – | > 50 µg/mL
N=C(N)c1ccc(OCc2ccc(COc3ccc(C(=N)N)cc3)cc2)cc1 | – | BW25113 | – | ≥ 200 µg/mL
O=C(Nc1ccc(F)c(Cl)c1)c1cc(Cl)ccc1O | broth dilution | ATCC25922 | – | > 64 µg/mL
N=C(N)c1cccc(OCc2ccccc2COc2cccc(C(=N)N)c2)c1 | – | BW25113 | – | > 200 µg/mL
O=C(O)c1cn(C2CC2)c2cc(N3CCNCC3)c(F)cc2c1=O | broth dilution | ATCC25922 | – | 16 µg/mL
CNc1cccc2cc(C(=O)Nc3ccc(C(=O)O)cc3)c(=O)[nH]c12 | broth dilution | ATCC25922 | – | 64 µg/mL
COc1c(C)c(OC(=O)c2ccccc2)c(C)c(O)c1C(=O)/C=C/c1ccccc1 | broth dilution | ATCC25922 | – | 5000 µg/mL
N=C(N)c1cccc(OCc2ccc(COc3cccc(C(=N)N)c3)cc2)c1 | broth dilution | BW25113 | – | > 200 µg/mL
CC(C)Oc1c(NC(=O)c2ccc(NC(=O)[C@H](CC(N)=O)NC(=O)c3ccc(NC(=O)c4ccc(C#N)cc4)cc3)cc2)ccc(C(=O)Nc2ccc(C(=O)O)cc2)c1O | – | ATCC25922 | – | 0.02 µg/mL
O=C(CCCCCCCCCC[P+](c1ccccc1)(c1ccccc1)c1ccccc1)Nc1cc(O)c(O)c(O)c1.[Br-] | broth dilution | ATCC25922 | 18 h | > 32 µg/mL
C[C@H](CCC(=O)NCCCNCCCCNCCCN)[C@H]1CCC2=C3CC[C@@H]4C[C@H](O)CC[C@]4(C)[C@H]3C[C@H](O)[C@@]21C | broth dilution | MG1655 | 20 h | 64 µg/mL
O=[N+]([O-])c1ccc(O)c2ncccc12 | broth dilution | ATCC25922 | – | 2 µg/mL
CC(C)Oc1c(NC(=O)c2ccc(NC(=O)[C@H](CC(N)=O)NC(=O)c3ccc(NC(=O)c4ccc(N)cc4)cc3)cc2)ccc(C(=O)Nc2ccc(C(=O)O)cc2)c1O | – | DSM1116 | – | 2 µg/mL
CN(C)c1ccc(-c2nc3ccccc3[nH]2)cc1 | broth dilution | ATCC25922 | – | 64 µg/mL
N=C(N)c1ccc(OCc2ccc(Br)cc2COc2ccc(C(=N)N)cc2)cc1 | broth dilution | W3110 | – | 200 µg/mL
Cc1ccc2nc(-c3ccccc3Cl)[nH]c2c1 | broth dilution | ATCC25922 | – | 64 µg/mL
CC(C)Oc1c(NC(=O)c2ccc(NC(=O)[C@H](CC(N)=O)NC(=O)c3ccc(NC(=O)c4cccc([N+](=O)[O-])c4)cc3)cc2)ccc(C(=O)Nc2ccc(C(=O)O)cc2)c1O | – | DSM1116 | – | > 64 µg/mL
CCCCCCC/C=C/C(=O)N1CC(=O)/C(=C(\C)O)C1=O | – | K12, K12 | – | > 200 µg/mL
COc1cc(Cc2cnc(N)nc2N)cc(OC)c1OC | broth dilution | – | 24 h | > 32 µg/mL
Cc1c(CN(C)C(=O)/C=C/c2cnc3c(c2)CC(CCN)C(=O)N3)oc2ccccc12.Cl (stereo not drawn) | broth dilution | BAA2471 | clinical isolate | 4 µg/mL

Compound | test | test system | conditions | MIC
Cc1ccc2nc(-c3cccnc3)[nH]c2c1 | broth dilution | ATCC25922 | – | 128 µg/mL
Cc1cccc2nc(-c3ccc([N+](=O)[O-])o3)[nH]c12 | broth dilution | ATTC25922 | – | 4 µg/mL
Cc1ccc2nc(-c3ccccc3O)[nH]c2c1 | broth dilution | ATCC25922 | – | 128 µg/mL
Cc1ccc(NCc2ccc(Oc3ccccn3)cc2)cc1 | – | – | – | > 25 µg/mL
Cc1ccc(C)n1-c1ccc(-c2nnc(-c3ccc(N(C)C)cc3)[nH]2)cc1 | broth dilution | ATCC10536 | 18 h | 250 µg/mL
CC(C)Oc1c(NC(=O)c2ccc(NC(=O)[C@H](CC(N)=O)NC(=O)c3ccc(NC(=O)Cc4ccc(C#N)cc4)cc3)cc2)ccc(C(=O)Nc2ccc(C(=O)O)cc2)c1O | – | DSM1116 | – | 1 µg/mL
O=C(CCc1ccc(O)c(O)c1)NCCCCCCCC[P+](c1ccccc1)(c1ccccc1)c1ccccc1.[Br-] | broth dilution | ATCC25922 | 18 h | > 32 µg/mL
Cc1ccc2nc(-c3ccc(Cl)cc3)n(Cc3ccccc3Cl)c2c1 | broth dilution | ATCC25922 | – | 64 µg/mL
c1ccc(NCc2ccc(Oc3ccccn3)cc2)cc1 | – | – | – | > 25 µg/mL
N=C(N)c1ccc(OCCCCCCCCCOc2ccc(C(=N)N)cc2)cc1 | – | BW25113 | – | 50 µg/mL
Cn1c(SCc2ccc(Cl)cc2)nnc1-c1cncc(C#Cc2ccccc2)c1 | – | – | – | ≥ 20 µg/mL
CC(C)Oc1c(NC(=O)c2ccc(NC(=O)[C@H](CC(N)=O)NC(=O)c3ccc(NC(=O)c4ccc([N+](=O)[O-])c5cccnc45)cc3)cc2)ccc(C(=O)Nc2ccc(C(=O)O)cc2)c1O | – | DSM1116 | – | 0.25 µg/mL
CCn1cc(C(=O)O)c(=O)c2cc(F)c(N3CCNCC3)cc21 | broth dilution | ATCC 8739, ATCC8739 | – | 1 µM
Cc1ccc(C)n1-c1ccc(-c2nnc(S)s2)cc1 | broth dilution | ATCC10536 | 18 h | 2 µg/mL
NC1CCCCc2c1[nH]c1cc(Cl)c(Cl)cc21 (stereo not drawn) | broth dilution | ATCC25922 | – | 8 µg/mL
C[C@@H](O)[C@H]1C(=O)N2C(C(=O)O)=C(S[C@@H]3CN[C@H](C(=O)N(C)C)C3)[C@H](C)[C@H]12 | broth dilution | ATCC25922 | – | ≤ 0.125 µg/mL
Cc1ccc2nc(-c3ccc(Cl)cc3Cl)[nH]c2c1 | broth dilution | ATCC25922 | – | 64 µg/mL
C/C(O)=C1\C(=O)C(CC(C)C)N(C(=O)CCCCCc2ccccc2)C1=O (stereo not drawn) | – | K12, K12 | – | > 200 µg/mL
C=CCOc1c(C)c(O)c(C(=O)/C=C/c2ccccc2)c(OC)c1C | broth dilution | ATCC25922 | – | 5000 µg/mL
N=C(N)c1ccc(OCc2cc(Br)cc(COc3ccc(C(=N)N)cc3)c2)cc1 | – | BW25113 | – | > 100 µg/mL
Cc1ccc2nc(-c3ccc(Cl)cc3)n(Cc3ccccc3)c2c1 | broth dilution | ATCC25922 | – | 16 µg/mL
N=C(N)c1ccc(OCc2cccc(COc3ccc(C(=N)N)cc3)c2)cc1 | broth dilution | BW25113 | – | > 200 µg/mL
O=C1NN=C(N=Cc2ccc(O)c(O)c2)C1=NNn1c(-c2ccccc2)nc2ccccc2c1=O | broth dilution | – | 24 h | 53.5 µM
CC(C)Oc1c(N)ccc(C(=O)Nc2ccc(C(=O)N[C@@H](CC(N)=O)C(=O)Nc3ccc(C(=O)Nc4ccc(C(=O)Nc5ccc(C(=O)O)cc5)c(O)c4OC(C)C)cc3)cc2)c1O | – | DSM1116 | – | 2 µg/mL
CC1=NN(CNc2ccc(Cl)cc2)C(=O)C1=NNn1c(-c2ccccc2)nc2ccccc2c1=O | broth dilution | – | 24 h | 51.5 µM
O=C(CCCCCCCCCC[P+](c1ccccc1)(c1ccccc1)c1ccccc1)Nc1ccc(O)c(O)c1.[Br-] | broth dilution | ATCC25922 | 18 h | > 32 µg/mL
C[C@@H](O)[C@H]1C(=O)N2C(C(=O)O)=C(SCCN=CN)C[C@H]12 | broth dilution | KCTC1682 | 16 h | 0.5 µM
